# Experimental data of several laboratories.
# Each line is one published result; the experiments were not run side by side.
# Sample: plasma
Compound,system,setting,measurement,result
COc1ccc(N(Cc2csc(-c3ccccc3)n2)C(=O)CCCCCC(=O)NO)cc1,female Sprague-Dawley rat,"intravenous, 5 mg/kg",MRT,0.39 h
COc1cc(-c2cc(C(C)=O)n3ccccc23)c(OC)cc1Cn1ccnc1,male Sprague-Dawley rat,"oral, 5 mg/kg",MRT(0-t),1.73 h
O=C1CCC(N2Cc3cc(C4CCN(Cc5ccccc5)CC4)ccc3C2=O)C(=O)N1 (stereo not drawn),male Sprague-Dawley rat,"intravenous, 1 mg/kg",MRT(0-inf),4.13 h
Nc1ccn([C@@H]2O[C@H](CO)[C@@H](O)C2(F)F)c(=O)n1,male Sprague-Dawley rat,"intravenous, 5 mg/kg",MRT(0-inf),0.13 h
C[C@H]1Oc2cc(cnc2N)-c2c(nn(C)c2C#N)CN(C)C(=O)c2ccc(F)cc21,male Sprague-Dawley rat,"oral, 50 mg/kg, single dose",MRT(0-inf),25 h
CC[C@@H]([C@H](C)O)n1ncn(-c2ccc(N3CCN(c4ccc(OC[C@@H]5CO[C@@](Cn6cncn6)(c6ccc(F)cc6F)C5)cc4)CC3)cc2)c1=O,Sprague-Dawley rat,"oral, 40 mg/kg",MRT(0-t),10.3 h
CCOc1c([C@H](C)n2nc(C)c3c(N)ncnc32)cc(Cl)c(F)c1[C@@H]1CNC(=O)C1,male Sprague-Dawley rat,"oral, 2 mg/kg, single dose",MRT(0-inf),8.49 h
CC(=O)c1c(C)c2cnc(Nc3ccc(N4CCNCC4)cn3)nc2n(C2CCCC2)c1=O,male Sprague-Dawley rat,"intravenous, 5 mg/kg",MRT,2.5 h
Cn1c(=O)c2[nH]cnc2n(C)c1=O,male Sprague-Dawley rat,"intravenous, 11.25 mg/kg",MRT(0-t),3.3 h
CONC(=O)c1cccc2c1cc(C)n2-c1nc2c(c(NCc3ccccc3)n1)CCCN2,male Sprague-Dawley rat,"oral, 10 mg/kg, single dose",MRT,1.55 h
C[C@H]1[C@@H](O)O[C@@H]2O[C@@]3(C)CC[C@H]4[C@H](C)CC[C@@H]1[C@@]24OO3,male Sprague-Dawley rat,"oral, 10 mg/kg",MRT(0-t),1.56 h
COc1nc(-c2cccc(-c3ccccc3)c2C)ccc1CNCCNC(=O)CCCCCCCCCCC(=O)N1CCN(CCNC(=O)c2cc3c(=O)n4cccc(C)c4nc3n(CCc3cccs3)c2=N)CC1,male Sprague-Dawley rat,"intravenous, 2 mg/kg",MRT(0-inf),5.1 h
C=CC(=O)N1CCC[C@@H](n2nc(-c3ccc(Oc4ccccc4)cc3)c3c(N)ncnc32)C1,male Wistar rat,"oral, 40 mg/kg",MRT,4.55 h
C=CC(=O)N1CCC([C@@H]2CCNc3c(C(N)=O)c(-c4ccc(Oc5ccccc5)cc4)nn32)CC1,Sprague-Dawley rat,"oral, 16 mg/kg",MRT(0-t),3.81 h
C[C@@]12C[C@@]3(O)O[C@@H](O1)[C@]1(COC(=O)c4ccccc4)[C@H]3C[C@@]12O[C@@H]1O[C@H](CO)[C@@H](O)[C@H](O)[C@H]1O,male Sprague-Dawley rat,"oral, 80 mg/kg",MRT(0-t),5.13 h
